This note sets out measurements from ChEMBL document CHEMBL4359825, “Synthesis of novel S-linked dihydroartemisinin derivatives and evaluation of their anticancer activity” (Eur J Med Chem, 2019).

The source made the active and inactive calls. The rule behind the calls is not given here.

Test [1] concerns PC-3. As to the kind of experiment: Cell cycle arrest in human PC3 cells assessed as accumulation at G0/G1 phase at 10 uM measured after 48 hrs by RNase/propidium iodide staining based flow cytometry analysis (reference value: 35.13 %). It counts as functional.
In test [2] the test system is PC-3. The test is described as follows: Cell cycle arrest in human PC3 cells assessed as accumulation at G2/M phase at 10 uM measured after 48 hrs by RNase/propidium iodide staining based flow cytometry analysis (reference value: 22.84 %). It counts as functional.
Test [3] relates to PC-3. The test is described as follows: Induction of apoptosis in human PC3 cells assessed as loss of cell morphology at 3 to 10 uM after 72 hrs by phase contrast microscopy. It counts as functional, cell-based. A digest of the protocol: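 PC-3 cells in exponential growth exposed to 3 or 10 μM for 72 h, washed gently with PBS, and apoptotic morphology recorded by phase-contrast microscopy.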

Test [4] has as its system PC-3. The test is described as follows: Anticlonogenic activity against human PC3 cells assessed as reduction in colony formation at 10 uM incubated for 72 hrs supplemented with fresh medium containing measured after 15 days by colony formation assay. It counts as functional, cell-based. The method, boiled down: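 Clonogenic assay: PC-3 seeded at 500 cells/well in six-well plates, allowed to adhere overnight, then treated. Medium and compound renewed every 72 h over 15 days. Colonies fixed with 3.7% formaldehyde for 20 min, stained with 0.4% crystal violet and counted. Three experiments, each in quadruplicate, expressed as fold change versus control.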

Test [5] deals with PC-3. The test is described as follows: Effect on Pin1 expression in human PC3 cells at 0.1 to 10 uM measured after 72 hrs by Western blot analysis. The format is functional, cell-based. The method, boiled down: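 Western blot: PC-3 seeded 1.25 × 10^5/well, exposed to 0.1–10 μM for 72 h. Lysed in 2× SDS buffer and sonicated; 20–25 μg protein run on 12% SDS gel, transferred to PVDF, blocked in 5% BSA/TBST. Primary antibodies overnight, secondary 1 h; ECL detection, β-actin loading control.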
(In general: Immunoblotting shows a protein as a band on a membrane.)

Test [6] deals with PC-3. The test is described as follows: Cell cycle arrest in human PC3 cells assessed as accumulation at S phase at 3 uM measured after 48 hrs by RNase/propidium iodide staining based flow cytometry analysis (reference value: 42.03 %). It counts as functional. A general note: In flow cytometry, cells or beads pass a laser one at a time.
In test [7] the test system is PC-3. As to the kind of experiment: Cell cycle arrest in human PC3 cells assessed as accumulation at S phase at 10 uM measured after 48 hrs by RNase/propidium iodide staining based flow cytometry analysis (reference value: 42.03 %). It counts as functional.
Test [8] has as its system PC-3. As to the kind of experiment: Induction of apoptosis in human PC3 cells assessed as nuclear condensation at 3 to 10 uM after 72 hrs by Hoechst 33342 staining based fluorescence microscopy. It counts as functional, cell-based. A digest of the protocol:
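PC-3 cells treated 72 h with 3 or 10 μM, stained with Hoechst 33342 for 15 min at room temperature in the dark, washed with PBS, and nuclei examined by fluorescence microscopy for condensation.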

Test [9] deals with PC-3. The test is described as follows: Cell cycle arrest in human PC3 cells assessed as accumulation at G2/M phase at 3 uM measured after 48 hrs by RNase/propidium iodide staining based flow cytometry analysis (reference value: 22.84 %). The format is functional.
Test [10] deals with PC-3. As to the kind of experiment: Cell cycle arrest in human PC3 cells assessed as accumulation at G0/G1 phase at 3 uM measured after 48 hrs by RNase/propidium iodide staining based flow cytometry analysis (reference value: 35.13 %). The format is functional.

On to `C[C@@H]1CC[C@H]2[C@@H](C)C(=O)O[C@@H]3O[C@@]4(C)CC[C@@H]1[C@]32OO4` [ARTEMISININ], for which the Activity in [1] worked out at 35.55%; in test [2], 16.07%; in test [6] it was 44.42%; in test [7] it was 48.38%; in [9] it was 22.1%; in test [10], 33.48%. Further, the result in test [3], in [4] and in [8] was Active. The outcome in test [5] was inactive.
